Measurements reported in ChEMBL document CHEMBL1154198, “Chemical genetics of Plasmodium falciparum” (Nature, 2010).

Experiments:
Plasmodium falciparum [1] = assay: ST_JUDE: Cytotoxicity against Plasmodium falciparum V1/S; type: functional, organism-based
[2] = ST_JUDE: Cytotoxicity using luciferase to measure ATP as an indicator of the viability of human epithelial embryonic kidney cells (HEK293); type: toxicity, cell-based
Plasmodium falciparum [3] = assay: ST_JUDE: Cytotoxicity against Plasmodium falciparum D10 transfected with yeast DHOD; type: functional, organism-based
Plasmodium falciparum [4] = assay: ST_JUDE: Cytotoxicity against Plasmodium falciparum SB-A6; type: functional, organism-based
[5] = ST_JUDE: Cytotoxicity using luciferase to measure ATP as an indicator of the viability of human epithelial hepatocellular carcinoma cells (HepG2); type: toxicity, cell-based
Plasmodium falciparum [6] = assay: ST_JUDE: Cytotoxicity against Plasmodium falciparum W2; type: functional, organism-based
Toxoplasma gondii = assay: ST_JUDE: Growth inhibition of to Toxoplasma gondii, in human U-2OS cells, as measured by luciferase.; type: functional, organism-based; conditions: RH, U2OS
Summary of the method: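 T. gondii parasites engineered to express luciferase; drug sensitivity read by luminescence.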

Plasmodium falciparum [7] = assay: ST_JUDE: Plasmodium falciparum 3D7 EC50 (uM) as measured by SYBR green dye; type: functional, organism-based
[8] = ST_JUDE: Cytotoxicity using luciferase to measure ATP as an indicator of the viability of human foreskin fibroblast cells (BJ); type: toxicity, cell-based
Plasmodium falciparum [9] = assay: ST_JUDE: Cytotoxicity against Plasmodium falciparum K1; type: functional, organism-based
Summary of the method: (§1)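 Asexual P. falciparum grown in human erythrocytes, exposed to compounds for 72 h, and growth read as the DNA quantity in treated versus control cultures. Dose-response run at 12 concentrations from 10 μM to 5 nM.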

Plasmodium falciparum [10] = assay: ST_JUDE: Cytotoxicity against Plasmodium falciparum Dd2; type: functional, organism-based
Plasmodium falciparum [11] = assay: ST_JUDE: Plasmodium falciparum K1 EC50 (uM) as measured by SYBR green dye; type: functional, organism-based
[12] = ST_JUDE: Cytotoxicity using luciferase to measure ATP as an indicator of the viability of human Burkitt''s lymphoma lymphoblast cells (Raji); type: toxicity, cell-based
Leishmania major = assay: ST_JUDE: Cytotoxicity using Alamar Blue to measure viability of Leishmania major; type: functional, organism-based
Summary of the method: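 L. major promastigotes; drug susceptibility read with Alamar Blue.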

Plasmodium falciparum [13] = assay: ST_JUDE: Cytotoxicity against Plasmodium falciparum 3D7; type: functional, organism-based; summary of the method: as §1
Trypanosoma brucei = assay: ST_JUDE: Cytotoxicity using luciferase to measure ATP as an indicator of the viability of Trypanosoma brucei; type: functional, organism-based

| SMILES | EC50 (Plasmodium falciparum [1]) [nM] | EC50 [2] [nM] | EC50 (Plasmodium falciparum [3]) [nM] | EC50 (Plasmodium falciparum [4]) [nM] | EC50 [5] [nM] | EC50 (Plasmodium falciparum [6]) [nM] | EC50 (Toxoplasma gondii) [nM] | EC50 (Plasmodium falciparum [7]) [nM] | EC50 [8] [nM] | EC50 (Plasmodium falciparum [9]) [nM] | EC50 (Plasmodium falciparum [10]) [nM] | EC50 (Plasmodium falciparum [11]) [nM] | EC50 [12] [nM] | EC50 (Leishmania major) [nM] | EC50 (Plasmodium falciparum [13]) [nM] | EC50 (Trypanosoma brucei) [nM] |
| --- | --- | --- | --- | --- | --- | --- | --- | --- | --- | --- | --- | --- | --- | --- | --- | --- |
| COc1ccc(Nc2cc(C)c3ccc(O)cc3n2)cc1 | 307 | > 47400 | 1070 | 1230 | 43000 | 284 | 25400 | 545 | > 47400 | 241 | 709 | 216 | > 47400 | > 20300 | 688 | > 45400 |
| OC(CNC1CCCC1)Cn1c2ccc(Cl)cc2c2cc(Cl)ccc21 (stereo not given) | 690 | 20500 | 652 | 635 | 8670 | 572 | > 13300 | 990 | > 24300 | 258 | 253 | 146 | 10900 | > 10400 | 576 | 2020 |
| Cc1ccc(C(O)(CNCc2ccccc2)c2ccc(Br)cc2)cc1 (stereo not given) | 1280 | > 48300 | 1730 | 3450 | 20000 | 4370 | > 26500 | 2230 | > 48300 | 1170 | 1470 | 1110 | 35500 | > 20700 | 2100 | 9550 |
| CCOc1cc(C2CC(=O)NC3=C2C(=O)CC(c2ccccc2Cl)C3)cc(Cl)c1O (stereo not given) | 1080 | > 43200 | 1210 | 1150 | > 43200 | 860 | > 23700 | 500 | > 43200 | 916 | 1020 | 212 | > 43200 | > 18500 | 890 | 19700 |
| Clc1ccc(Nc2nc(NCc3ccco3)c3ccccc3n2)cc1 | > 11900 | 31200 | 1150 | 388 | 24000 | > 11900 | > 25400 | 797 | > 46400 | 1830 | 818 | 1710 | > 46400 | 0.6 | 1260 | 9210 |
